Reference: ChEMBL document CHEMBL4028911, “Discovery of a Small-Molecule Bromodomain-Containing Protein 4 (BRD4) Inhibitor That Induces AMP-Activated Protein Kinase-Modulated Autophagy-Associated Cell Death in Breast Cancer” (J Med Chem, 2017)
Calls of active or inactive are those of the source. The calls are words filed in the database; no cut-off is given here.

Experiments:
MCF7 [1] = assay: Antiproliferative activity against human MCF7 cells after 24 hrs by MTT assay; assay type: functional, cell-based; details: MCF7, 24 h
MDA-MB-231 [2] = assay: Antiproliferative activity against human MDA-MB-231 cells after 24 hrs by MTT assay; assay type: functional, cell-based; details: MDA-MB-231, 24 h
[3] = molecular target: Bromodomain-containing protein 4 (Homo sapiens, UniProt O60885); assay: Inhibition of His/thioredoxin-tagged human recombinant BRD4 bromodomain-1 (43 to 166 residues) expressed in Escherichia coli BL21 Star (DE3) pre-incubated for 30 mins followed by biotinylated histone peptide H4 addition measured after 30 mins by AlphaScreen assay
MCF7 [4] = assay: Induction of autophagy in GFP/mRFP treated human MCF7 cells assessed as induction of LC3 puncta at 150 uM by fluorescence microscopic analysis; assay type: functional, cell-based
Summary of the method: (§1)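 MCF-7 or MDA-MB-231 cells transfected with GFP/mRFP-LC3 plasmid, then treated with 150 µM for indicated times. GFP-LC3 puncta observed by fluorescence microscopy.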

MDA-MB-231 [5] = assay: Induction of autophagy in GFP/mRFP treated human MDA-MB-231 cells assessed as induction of LC3 puncta at 150 uM by fluorescence microscopic analysis; assay type: functional, cell-based; summary of the method: as §1
MDA-MB-231 [6] = assay: Induction of autophagy in human MDA-MB-231 cells assessed as downregulation of p62/SQSTM1 expression at […] by Western blot analysis; assay type: functional, cell-based
MCF7 [7] = assay: Induction of autophagy in human MCF7 cells assessed as downregulation of p62/SQSTM1 expression at […] by Western blot analysis; assay type: functional, cell-based

Row | Compound | IC50 (MCF7 [1]) | IC50 (MDA-MB-231 [2]) | IC50 [3] | Activity (MCF7 [4]) | Activity (MDA-MB-231 [5]) | Activity (MDA-MB-231 [6]) | Activity (MCF7 [7])
1 | Cc1cc(-c2nc3sc4c(c3c(=O)[nH]2)CCCCC4)cc(C)c1O | 2.81 µM | 8.31 µM | 0.49 µM | – | – | – | –
2 | O=c1[nH]c(-c2cccc(Br)c2)nc2sc3c(c12)CCC3 | > 30 µM | > 30 µM | > 10 µM | – | – | – | –
3 | O=c1[nH]c(-c2ccccc2)nc2sc3c(c12)CCC3 | > 30 µM | > 30 µM | > 10 µM | – | – | – | –
4 | CCCc1cc2c(=O)[nH]c(-c3cccc(OC)c3)nc2s1 | > 30 µM | > 30 µM | > 10 µM | – | – | – | –
5 | O=c1[nH]c(-c2ccc(O)cc2)nc2sc3c(c12)CCCC3 | 22.8 µM | > 30 µM | 7.32 µM | – | – | – | –
6 | CN1CCc2c(sc3nc(-c4ccc(C(F)(F)F)cc4)[nH]c(=O)c23)C1 | > 30 µM | 22.2 µM | > 10 µM | – | – | – | –
7 | O=c1[nH]c(-c2ccc(O)cc2)nc2sc3c(c12)CCN(Cc1ccccc1)C3 | 17 µM | > 30 µM | 6.37 µM | – | – | – | –
8 | CN1CCc2c(sc3nc(Cc4ccc(-c5ccccc5)cc4)[nH]c(=O)c23)C1 | > 30 µM | > 30 µM | > 10 µM | – | – | – | –
9 | CC1CCc2c(sc3nc(-c4ccccc4)[nH]c(=O)c23)C1 (configuration not stated) | > 30 µM | > 30 µM | > 10 µM | – | – | – | –
10 | O=c1[nH]c(-c2ccc(C(F)(F)F)cc2)nc2sc3c(c12)CCN(Cc1ccccc1)C3 | > 30 µM | > 30 µM | > 10 µM | – | – | – | –
11 | CC1CCc2c(sc3nc(-c4ccc(C(F)(F)F)cc4)[nH]c(=O)c23)C1 (configuration not stated) | > 30 µM | > 30 µM | > 10 µM | – | – | – | –
12 | CC1CCc2c(sc3nc(Cc4ccc(-c5ccccc5)cc4)[nH]c(=O)c23)C1 (configuration not stated) | > 30 µM | > 30 µM | > 10 µM | – | – | – | –
13 | COc1cc(OC)c2c(=O)[nH]c(-c3cc(C)c(OCCO)c(C)c3)nc2c1 [APABETALONE] | 140 µM | 155 µM | – | Active | Active | Active | Active
14 | O=c1[nH]c(Cc2ccccc2)nc2sc3c(c12)CCC3 | > 30 µM | > 30 µM | > 10 µM | – | – | – | –
15 | Oc1nc(-c2ccccc2)nc2sc3c(c12)CCCC3 | > 30 µM | > 30 µM | > 10 µM | – | – | – | –
16 | O=c1[nH]c(-c2ccc(O)cc2)nc2sc3c(c12)CCCCC3 | 1.56 µM | 3.29 µM | 0.56 µM | – | – | – | –
17 | CCCc1cc2c(=O)[nH]c(-c3ccc(O)cc3)nc2s1 | > 30 µM | 28.4 µM | 8.59 µM | – | – | – | –
18 | Cc1cc(-c2nc3sc4c(c3c(=O)[nH]2)CCN(Cc2ccccc2)C4)cc(C)c1O | > 30 µM | > 30 µM | > 10 µM | – | – | – | –
19 | COc1cccc(-c2nc3sc4c(c3c(=O)[nH]2)CCCC4)c1 | > 30 µM | > 30 µM | > 10 µM | – | – | – | –
20 | COc1cccc(-c2nc(=O)c3c4c(sc3[nH]2)CC(C)CC4)c1 (configuration not stated) | > 30 µM | > 30 µM | > 10 µM | – | – | – | –
21 | CC1CCc2c(sc3nc(-c4cccc(Br)c4)[nH]c(=O)c23)C1 (configuration not stated) | 2.69 µM | 16.3 µM | 1.02 µM | – | – | – | –
22 | CCCc1cc2c(=O)[nH]c(Cc3ccc(-c4ccccc4)cc3)nc2s1 | > 30 µM | > 30 µM | > 10 µM | – | – | – | –
23 | Cc1sc2c(c1C)C(c1ccc(Cl)cc1)=N[C@@H](CC(=O)OC(C)(C)C)c1nnc(C)n1-2 | 28.8 µM | 33 µM | – | – | – | – | –
24 | CC1CCc2c(sc3nc(-c4ccc(O)cc4)[nH]c(=O)c23)C1 (configuration not stated) | 12.2 µM | 22.9 µM | 4.31 µM | – | – | – | –
25 | CC1CCc2c(sc3nc(-c4cccc(O)c4)[nH]c(=O)c23)C1 (configuration not stated) | > 30 µM | > 30 µM | > 10 µM | – | – | – | –

Row | Compound | IC50 (MCF7 [1]) | IC50 (MDA-MB-231 [2]) | IC50 [3] | Activity (MCF7 [4]) | Activity (MDA-MB-231 [5]) | Activity (MDA-MB-231 [6]) | Activity (MCF7 [7])
26 | COc1ccccc1-c1nc2sc3c(c2c(=O)[nH]1)CCC3 | 2.22 µM | 5.34 µM | 0.78 µM | – | – | – | –
27 | O=c1[nH]c(-c2ccccc2)nc2sc3c(c12)CCN(Cc1ccccc1)C3 | > 30 µM | > 30 µM | > 10 µM | – | – | – | –
28 | COc1cccc(-c2nc3sc4c(c3c(=O)[nH]2)CCN(Cc2ccccc2)C4)c1 | > 30 µM | > 30 µM | > 10 µM | – | – | – | –
29 | O=c1[nH]c(-c2ccc(C(F)(F)F)cc2)nc2sc3c(c12)CCCCC3 | > 30 µM | > 30 µM | > 10 µM | – | – | – | –
30 | O=c1[nH]c(-c2ccc(F)cc2F)nc2sc3c(c12)CCCC3 | > 30 µM | > 30 µM | > 10 µM | – | – | – | –
31 | O=c1[nH]c(-c2ccc(C(F)(F)F)cc2)nc2sc3c(c12)CCC3 | 8.39 µM | 14.7 µM | 1.53 µM | – | – | – | –
32 | O=c1[nH]c(-c2ccc(Br)cc2)nc2sc3c(c12)CCC3 | 21.3 µM | > 30 µM | 8.94 µM | – | – | – | –
33 | CC1CCc2c(sc3nc(-c4cc(F)c(F)c(F)c4)[nH]c(=O)c23)C1 (configuration not stated) | > 30 µM | > 30 µM | > 10 µM | – | – | – | –
34 | Cc1cc(-c2nc3sc4c(c3c(=O)[nH]2)CCC4)cc(C)c1O | 18.5 µM | 23.1 µM | 6.38 µM | – | – | – | –
35 | Cc1cc(-c2nc3sc4c(c3c(=O)[nH]2)CCC(C)C4)cc(C)c1O (configuration not stated) | 5.59 µM | 9.42 µM | 3.24 µM | – | – | – | –
36 | O=c1[nH]c(-c2cccc(Br)c2)nc2sc3c(c12)CCCCC3 | 18.5 µM | > 30 µM | 5.73 µM | – | – | – | –
37 | COc1ccccc1-c1nc2sc3c(c2c(=O)[nH]1)CCN(C)C3 | 5.6 µM | 8.19 µM | 2.47 µM | – | – | – | –
38 | O=c1[nH]c(-c2cccc(O)c2)nc2sc3c(c12)CCCCC3 | 13.2 µM | 17.4 µM | 3.98 µM | – | – | – | –
39 | CCCc1cc2c(=O)[nH]c(-c3cccc(Br)c3)nc2s1 | > 30 µM | > 30 µM | > 10 µM | – | – | – | –
40 | O=c1[nH]c(-c2ccc(C(F)(F)F)cc2)nc2sc3c(c12)CCCC3 | 28.1 µM | > 30 µM | > 10 µM | – | – | – | –
41 | CN1CCc2c(sc3nc(-c4ccc(O)cc4)[nH]c(=O)c23)C1 | 5.48 µM | 8.29 µM | 0.72 µM | – | – | – | –
42 | O=c1[nH]c(Cc2ccc(-c3ccccc3)cc2)nc2sc3c(c12)CCCCC3 | > 30 µM | > 30 µM | > 10 µM | – | – | – | –
43 | Cc1cc(-c2nc3sc4c(c3c(=O)[nH]2)CCCC4)cc(C)c1O | 24.9 µM | 27.8 µM | 6.93 µM | – | – | – | –
44 | O=c1[nH]c(Cc2ccccc2)nc2sc3c(c12)CCCCC3 | 4.5 µM | 5.8 µM | 0.82 µM | – | – | – | –
45 | CN1CCc2c(sc3nc(-c4cccc(Br)c4)[nH]c(=O)c23)C1 | 2.17 µM | 8.31 µM | 1.04 µM | – | – | – | –
46 | O=c1[nH]c(-c2ccc(Br)cc2)nc2sc3c(c12)CCCCC3 | > 30 µM | > 30 µM | > 10 µM | – | – | – | –
47 | CC1CCc2c(sc3nc(-c4ccc(Br)cc4)[nH]c(=O)c23)C1 (configuration not stated) | > 30 µM | > 30 µM | > 10 µM | – | – | – | –
48 | CN1CCc2c(sc3nc(-c4cccc(O)c4)[nH]c(=O)c23)C1 | > 30 µM | > 30 µM | > 10 µM | – | – | – | –
49 | O=c1[nH]c(-c2ccc(Br)cc2)nc2sc3c(c12)CCCC3 | > 30 µM | > 30 µM | > 10 µM | – | – | – | –
50 | CC1CCc2c(sc3nc(Cc4ccccc4)[nH]c(=O)c23)C1 (configuration not stated) | > 30 µM | > 30 µM | > 10 µM | – | – | – | –
